The values that follow come from ChEMBL document CHEMBL1148330, “Synthesis and biological evaluation of 14-alkoxymorphinans. 21. Novel 4-alkoxy and 14-phenylpropoxy derivatives of the mu opioid receptor antagonist cyprodime” (J Med Chem, 2004).

Experiment [1] has as its target T1, Kappa-type opioid receptor (Homo sapiens, UniProt P41145). The experiment can be described thus: Percent maximal stimulation of [35S]GTP-gamma-S, binding to recombinant human Opioid receptor kappa 1 expressed in CHO cells. The format is functional, cell-based. The gist of the method: (§1)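 Membranes from CHO cells stably expressing human µ, δ or κ opioid receptor, incubated with varying concentrations of compound in a [35S]GTPγS binding assay. Emax is % maximal stimulation of [35S]GTPγS binding. EC50 is the concentration giving 50% of the Emax value. Mean ± SEM.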
A general note: GTPγS resists hydrolysis and so accumulates on activated G proteins.

For experiment [2], the target named is T2, Mu-type opioid receptor (Homo sapiens, UniProt P35372). In words: Concentration necessary to produce 50% of the Emax value, i.e. to stimulate [35S]GTP-gamma-S, binding to recombinant human Opioid receptor mu 1 expressed in CHO cells. It counts as functional, cell-based. The gist of the method: as §1
T2 sequence (P35372 whole entry): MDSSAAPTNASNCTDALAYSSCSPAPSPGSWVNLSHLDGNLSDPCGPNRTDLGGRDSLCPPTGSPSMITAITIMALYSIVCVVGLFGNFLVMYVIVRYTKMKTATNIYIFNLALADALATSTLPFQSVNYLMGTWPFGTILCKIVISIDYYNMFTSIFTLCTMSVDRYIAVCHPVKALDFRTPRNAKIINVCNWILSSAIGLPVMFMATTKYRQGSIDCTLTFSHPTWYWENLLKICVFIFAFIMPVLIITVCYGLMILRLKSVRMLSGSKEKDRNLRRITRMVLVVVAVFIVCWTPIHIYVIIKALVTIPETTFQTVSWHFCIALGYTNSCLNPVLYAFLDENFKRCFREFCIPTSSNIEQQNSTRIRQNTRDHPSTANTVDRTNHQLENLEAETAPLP
Experiment [3] concerns the target T3, Delta-type opioid receptor (Homo sapiens, UniProt P41143). In words: Percent maximal stimulation of [35S]GTP-gamma-S, binding to recombinant human opioid receptor delta 1 expressed in CHO cells. It counts as functional, cell-based. The gist of the method: as §1
The target of experiment [4] is Opioid receptors; mu & delta (Rattus norvegicus) (UniProt P33533+P33535). The experiment can be described thus: Selectivity ratio of binding affinities between delta opioid receptors and mu opioid receptors in rat brain membranes. The format is cell membranes. The procedure, abridged:
(§2)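 Competitive radioligand binding in rat brain membranes: [3H]DAMGO (µ), [3H][Ile5,6]deltorphin II (δ), [3H]U69,593 (κ). Ki reported as mean ± SEM. Selectivity ratios are Ki δ/Ki µ and Ki κ/Ki µ.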

For experiment [5], the target named is Kappa-type opioid receptor (Rattus norvegicus, UniProt P34975). In words: Binding affinity determined by displacing [3H]U69,593 from Opioid receptor kappa 1 in rat brain membranes. It counts as cell membranes. The gist of the method:
as §2

Experiment [6] concerns the target T3, Delta-type opioid receptor. The experiment can be described thus: Concentration necessary to produce 50% of the Emax value, i.e. to stimulate [35S]GTP-gamma-S, binding to recombinant human opioid receptor delta 1 expressed in CHO cells. It counts as functional, cell-based. The procedure, abridged: as §1
Experiment [7] deals with Mus musculus. The experiment can be described thus: Effective dose (sc) required for antinociceptive potency in vivo in the tail-flick (TF) test in mice. It counts as functional.
Experiment [8] concerns Mus musculus. The experiment can be described thus: Effective dose (sc) required for antinociceptive potency in vivo in the paraphenylquinone writhing (PPQ) test in mice. The format is functional. (In general: Writhing tests count abdominal constrictions after an irritant is injected.)
Experiment [9] deals with T1, Kappa-type opioid receptor. The experiment can be described thus: Concentration necessary to produce 50% of the Emax value, i.e. to stimulate [35S]GTP-gamma-S, binding to recombinant human Opioid receptor kappa 1 expressed in CHO cells. It counts as functional, cell-based. The gist of the method:
as §1

The species entered for the next experiment is Rattus norvegicus. In words: Selectivity ratio of binding affinities between kappa opioid receptors and mu opioid receptors in rat brain membranes. It counts as cell membranes. The gist of the method:
as §2

Experiment [10] concerns the target Mu-type opioid receptor (Rattus norvegicus, UniProt P33535). The experiment can be described thus: Binding affinity determined by displacing [3H]DAMGO from Opioid receptor mu 1 in rat brain membranes. The format is cell membranes. The procedure, abridged:
as §2

For experiment [11], the target named is T2, Mu-type opioid receptor. In words: Percent maximal stimulation of [35S]GTP-gamma-S, binding to recombinant human Opioid receptor mu 1 expressed in CHO cells. It counts as functional, cell-based. The gist of the method: as §1
Experiment [12] relates to Mus musculus. In words: Effective dose (sc) required for antinociceptive potency in vivo in the hotplate (HP) test in mice. The format is functional.
Experiment [13] addresses T1, Kappa-type opioid receptor. In words: Antagonistic activity against recombinant human Opioid receptor kappa 1 expressed in CHO cells when incubated with U69,593. The format is functional, cell-based. The gist of the method: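 Membranes from CHO cells stably expressing the human κ opioid receptor, incubated with the agonist U69,593 in the presence of varying concentrations of compound. Antagonist Ke values reported as mean ± SEM.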

In experiment [14] the target is T2, Mu-type opioid receptor. The following applies: CHO.

Usually Emax stands for the maximal effect, on the per cent scale that the assay sets. Broadly, the EC50 is the concentration needed to bring the measured effect to its halfway point. In general, Ki refers to a measure of affinity in units of concentration, obtained from inhibition or displacement. The term ED50 denotes the dose at which the effect has come halfway, by size or by number of responders. Higher therefore signals a need for a large dose.

Bounds are passed on as bounds.

Chain of Mu-type opioid receptor (Rattus norvegicus, UniProt P33535) (P33535 whole entry): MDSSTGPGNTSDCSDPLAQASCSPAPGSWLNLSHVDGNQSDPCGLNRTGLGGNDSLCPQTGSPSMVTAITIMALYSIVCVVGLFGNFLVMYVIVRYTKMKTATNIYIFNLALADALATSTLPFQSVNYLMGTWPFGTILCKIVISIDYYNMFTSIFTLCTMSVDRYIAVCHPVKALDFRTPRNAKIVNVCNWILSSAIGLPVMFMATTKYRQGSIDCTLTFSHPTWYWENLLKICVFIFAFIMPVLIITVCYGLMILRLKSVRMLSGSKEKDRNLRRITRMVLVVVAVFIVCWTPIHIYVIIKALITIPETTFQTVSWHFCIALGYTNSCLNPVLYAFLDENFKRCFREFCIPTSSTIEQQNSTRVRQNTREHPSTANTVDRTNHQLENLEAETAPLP
T1 sequence (P41145 whole entry): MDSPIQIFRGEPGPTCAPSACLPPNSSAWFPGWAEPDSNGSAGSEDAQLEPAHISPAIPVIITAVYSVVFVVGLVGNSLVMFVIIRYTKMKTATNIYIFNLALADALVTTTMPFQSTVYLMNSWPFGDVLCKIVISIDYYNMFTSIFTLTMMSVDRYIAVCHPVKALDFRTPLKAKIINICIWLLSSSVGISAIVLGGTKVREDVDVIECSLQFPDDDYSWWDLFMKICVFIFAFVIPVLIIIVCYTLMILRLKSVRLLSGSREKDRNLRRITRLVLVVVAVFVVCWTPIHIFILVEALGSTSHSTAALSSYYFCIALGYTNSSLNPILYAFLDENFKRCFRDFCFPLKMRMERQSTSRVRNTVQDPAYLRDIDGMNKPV
Chain of Kappa-type opioid receptor (Rattus norvegicus, UniProt P34975) (P34975 whole entry): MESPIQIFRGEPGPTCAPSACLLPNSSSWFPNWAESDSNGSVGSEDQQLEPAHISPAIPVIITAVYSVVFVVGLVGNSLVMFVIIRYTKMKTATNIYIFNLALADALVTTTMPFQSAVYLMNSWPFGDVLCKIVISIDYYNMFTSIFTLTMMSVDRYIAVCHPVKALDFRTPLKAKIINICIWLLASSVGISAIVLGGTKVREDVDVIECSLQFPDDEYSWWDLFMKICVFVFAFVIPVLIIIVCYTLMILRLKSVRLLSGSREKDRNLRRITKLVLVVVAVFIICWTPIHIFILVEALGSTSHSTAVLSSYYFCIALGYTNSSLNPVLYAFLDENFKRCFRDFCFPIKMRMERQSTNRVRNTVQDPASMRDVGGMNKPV
T3 sequence (P41143 whole entry): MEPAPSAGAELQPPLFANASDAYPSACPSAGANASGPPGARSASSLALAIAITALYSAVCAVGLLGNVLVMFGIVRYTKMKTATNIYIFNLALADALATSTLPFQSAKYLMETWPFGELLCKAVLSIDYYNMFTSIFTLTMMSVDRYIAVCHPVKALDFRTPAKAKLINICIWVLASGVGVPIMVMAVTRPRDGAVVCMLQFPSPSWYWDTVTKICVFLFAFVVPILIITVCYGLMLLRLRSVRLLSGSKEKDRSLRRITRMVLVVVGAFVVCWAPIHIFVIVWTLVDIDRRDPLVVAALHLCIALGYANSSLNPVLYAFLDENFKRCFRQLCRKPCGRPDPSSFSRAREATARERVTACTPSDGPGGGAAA
Chain of Opioid receptors; mu & delta (Rattus norvegicus) (P33533 whole entry, looked up): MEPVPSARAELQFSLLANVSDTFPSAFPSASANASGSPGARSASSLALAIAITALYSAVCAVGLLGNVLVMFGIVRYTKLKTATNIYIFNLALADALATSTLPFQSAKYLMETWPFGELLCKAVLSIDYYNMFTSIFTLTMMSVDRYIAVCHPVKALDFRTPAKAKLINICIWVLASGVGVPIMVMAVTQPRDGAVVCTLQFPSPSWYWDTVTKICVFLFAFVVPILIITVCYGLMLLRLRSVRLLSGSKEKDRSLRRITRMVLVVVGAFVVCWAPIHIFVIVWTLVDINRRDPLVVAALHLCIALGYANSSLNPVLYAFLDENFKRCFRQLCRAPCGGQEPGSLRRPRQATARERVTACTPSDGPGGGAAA
Chain of Opioid receptors; mu & delta (Rattus norvegicus) (P33535 whole entry, looked up): as the sequence (P33535 whole entry) above

As to `O=C1CC[C@@]2(OCCCc3ccccc3)[C@H]3Cc4cccc(O)c4[C@@]2(CCN3CC2CC2)C1`, the Emax in [1] amounted to 45.8%; in [3] it was 49%; at Mu-type opioid receptor [11], 35%. The EC50 came to 0.00347 µM at Mu-type opioid receptor [2], 0.00791 µM in experiment [6] and 0.00451 µM in experiment [9]. Moreover, the Selectivity ratio was determined as 13 in experiment [4] and 15 in the experiment listed under Rattus norvegicus. The Ki in experiment [5] was 5.84 µM; at Mu-type opioid receptor [10] it was 0.4 µM. Further, the median effective dose (ED50) in the experiment with Mus musculus [7] is 0.05 mg/kg; in the experiment with Mus musculus [8] it was 0.0014 mg/kg; in the experiment on Mus musculus [12], 0.04 mg/kg.
As to `CCCCOc1cccc2c1[C@]13CCN(CC4CC4)[C@H](C2)[C@]1(OC)CCC(=O)C3`, the EC50 is > 10 µM on Mu-type opioid receptor [2], 1.61 µM in [6] and > 10 µM in experiment [9]. Moreover, the Emax in experiment [3] turned out to be 22%. Moreover, the Selectivity ratio in experiment [4] amounted to 55; in the experiment listed under Rattus norvegicus it was 19. Besides, the inhibitory constant (Ki) in experiment [5] is 261 µM; on Mu-type opioid receptor [10], 13.8 µM. Besides, the results for the Ke (in experiment [13]; on Mu-type opioid receptor [14]) were 120 nM and 11.1 nM, respectively.
Turning to `O=C1CC[C@@]2(OCCCc3ccccc3)[C@H]3Cc4cccc5c4[C@@]2(CCN3CC2CC2)C1O5` (some centres undefined), the EC50 at Mu-type opioid receptor [2] was 0.0098 µM; in [6], 0.0868 µM; in [9], > 10 µM. Besides, the Emax was determined as 17% in [3] and 43% at Mu-type opioid receptor [11]. Moreover, the Selectivity ratio in experiment [4] is 55; in the experiment listed under Rattus norvegicus, 27. Further, the results for the Ki (in [5]; at Mu-type opioid receptor [10]) were 22.8 µM and 0.84 µM, respectively. The Ke in experiment [13] amounted to 8.54 nM. The ED50 turned out to be 0.187 mg/kg in the experiment on Mus musculus [7], 0.0094 mg/kg in the experiment with Mus musculus [8] and 0.68 mg/kg in the experiment with Mus musculus [12].
In the case of `CO[C@@]12CCC(=O)[C@]3(C)Oc4c(O)ccc5c4[C@@]31CCN(C)[C@@H]2C5`, the median effective dose (ED50) with Mus musculus [7] came to 0.03 mg/kg; in the experiment on Mus musculus [8], 0.009 mg/kg; in the experiment on Mus musculus [12] it was 0.03 mg/kg.
In the case of `COc1cccc2c1[C@]13CCN(CC4CC4)[C@H](C2)[C@]1(OC)CCC(=O)C3` [CYPRODIME], the Emax in experiment [1] came out at 18.8%; in [3], 18%; at Mu-type opioid receptor [11], 33%. Further, the values for the Selectivity ratio (in experiment [4]; in the experiment filed under Rattus norvegicus) were 39 and 10, respectively. For the same compound, the values for the Ki (in [5]; on Mu-type opioid receptor [10]) were 109 µM and 10.6 µM, respectively. In addition, the Ke in [13] came out at 26.1 nM; on Mu-type opioid receptor [14], 12.4 nM. Also, the EC50 in [6] was determined as 1.1 µM; in experiment [9], 0.117 µM.
For the compound `CCCCOc1cccc2c1[C@]13CCN(CC4CC4)[C@H](C2)[C@]1(OCCCc1ccccc1)CCC(=O)C3`, the Selectivity ratio was 16 in experiment [4] and 10 in the experiment filed under Rattus norvegicus. Besides, the Ki in experiment [5] was 150 µM; on Mu-type opioid receptor [10], 14.9 µM.
Consider `CO[C@@]12CCC(=O)C[C@@]13CCN(CC1CC1)[C@@H]2Cc1cccc(OCCCc2ccccc2)c13`, for which the Selectivity ratio in experiment [4] is 33; in the experiment filed under Rattus norvegicus, 4.8. The Ki in [5] amounted to 208 µM; on Mu-type opioid receptor [10] it was 43.3 µM.
In the case of `COc1cccc2c1[C@]13CCN(CC4CC4)[C@H](C2)[C@]1(OCCCc1ccccc1)CCC(=O)C3`, the EC50 on Mu-type opioid receptor [2] is 0.00197 µM; in experiment [6] it was 0.0206 µM; in experiment [9], > 10 µM. Further, the Emax in experiment [3] came to 22%; on Mu-type opioid receptor [11], 35%. Besides, the Selectivity ratio in [4] stood at 50; in the experiment filed under Rattus norvegicus it was 22. Besides, the results for the Ki (in experiment [5]; at Mu-type opioid receptor [10]) were 7.36 µM and 0.34 µM, respectively. Besides, in experiment [13], the Ke came to 2.52 nM. The values for the ED50 in the experiment on Mus musculus [7], in the experiment on Mus musculus [8] and in the experiment on Mus musculus [12] were 0.28 mg/kg, 0.06 mg/kg and 0.3 mg/kg, respectively.
Take `CCCCCCOc1cccc2c1[C@]13CCN(CC4CC4)[C@H](C2)[C@]1(OC)CCC(=O)C3`: the figures for the Selectivity ratio (in experiment [4]; in the experiment listed under Rattus norvegicus) were 26 and 9.8, respectively. The Ki was 441 µM in experiment [5] and 44.9 µM at Mu-type opioid receptor [10].
For `CO[C@@]12CCC(=O)C[C@@]13CCN(CC1CC1)[C@@H]2Cc1cccc(OCc2ccccc2)c13` the same measures were 18, 4.9, 56.8 µM and 11.6 µM.
